Rin1 Abl inh: human Rin1-Abl interaction inhibition; P00519+Q13671; 0.4% of 360,000 active; inhibition, % at 7.35 µM; TR-FRET Rin1/Abl binding, biochemical; in the data active = inhibition above about 5%, passing the limit was not always enough
CSN inh: CSN deneddylation inhibition | inhibition, % at 12.5 µM | 0.38% of 360,000 active | AID 651999 | Q92905 | Purified CSN, SCF-Nedd8-OG deneddylation, fluorescence polarization;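 active = pattern-corrected inhibition above about 35%, with an unprinted fluorescence ratio check between 0.5 and 1.5, limit read from the data, passing the limit was not always enough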;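 also: 0% = enzyme with substrate and 100% = substrate without enzyme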
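Material: human Csn5 produced in HEK293T cells; Input: enzyme 0.24 nM; Reagent: SCFSkp2-Nedd8OG substrate at 10 nM final; Dosing: 12.5 µM compound; Incubation: 90 min reaction at room temperature; Detection: fluorescence polarization of the substrate; Evaluation: % inhibition of substrate cleavage by Csn5; Control set: substrate-only high control, full reaction low control.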
Neddyl block: cullin neddylation inhibition | P61081+Q13564 | TR-FRET cullin neddylation, biochemical | inhibition, % at 25 µM | 0.58% of 360,000 active | AID 651699; in the data active = inhibition above about 36%
TPT1 inhibitor: C. albicans TPT1 enzyme inhibition. recombinant caTPT1, FP RNA substrate dephosphorylation. inhibition, % at 5 µM. 0.81% of 300,000 active. AID 1962;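 active = inhibition above the mean of all tested compounds plus 3 SD, set per screening campaign, cut at about 24% in these data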;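 also: plate controls were DMSO alone for no effect and ferristatin control at 100 nM for full effect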
HNF4A DNA FP: change in binding of human HNF4 alpha to DNA; P41235; HNF4a-FITC DNA binding, fluorescence polarization, 1 h; activity change, % at 10 µM; 0.3% of 360,000 active; in the data active = activity change above about 30%, passing the limit was not always enough
Rpn11 block: blocks the human proteasome subunit Rpn11 | O00487 | human 26S proteasome, Ub4-pepOG fluorescence polarization; 20S core pre-blocked with epoxomicin | inhibition, % at 20 µM | 0.59% of 360,000 active | AID 588493;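 active = inhibition at 20 µM, scaled to each plate's controls, above about 33%, limit read from the data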
Rin1-Abl confirm: Rin1-Abl interaction inhibition confirmation | TR-FRET Rin1-Abl binding, purified proteins | AID 602124 | inhibition, % at 7.35 µM | 49% of 1,300 active | shares compounds with Rin1 Abl inh
GFP quench: quenches GFP fluorescence, counter-screen for Rin1-Abl inhibitors. shares compounds with Rin1 Abl inh. inhibitors/quenchers counterscreen. inhibition, % at 6.75 µM. 8.5% of 1,300 active;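 also: ABL1-eGFP fusion protein alone without its partner RIN1-SBP; 0% = protein with vehicle and 100% = wells lacking protein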
GFP quench dose: counter-screen for Rin1-Abl inhibitors: GFP quenchers, dose response; IC50, µM; AID 602182; GFP fluorescence interference/quenching counterscreen; 230 tested, under 10 active; shares compounds with Rin1 Abl inh; call rule not given here;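 also: ABL1-eGFP fusion protein alone without its RIN1 binding partner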
* hit, by the source's call. Compounds with a hit are over-represented: about 2.4% of the library has one in this group of screens. Rule as the data show it, unless noted: active = inhibition above about 6.5%; inactive = the rest.

How did COC(=O)c1ccc(CSc2nnc(CNC(=O)c3ccc(OC)cc3)o2)o1 do in these assays?
Rin1 Abl inh: 5; CSN inh: 0; Neddyl block: -2; TPT1 inhibitor: -4; HNF4A DNA FP: 2; Rpn11 block: -2

Results for c1coc(-c2nnc(-c3ccco3)nn2)c1 ?
Rin1 Abl inh: 2; CSN inh: 43; Neddyl block: 4; TPT1 inhibitor: -2; HNF4A DNA FP: -60; Rpn11 block: -19

How did CC(Oc1ccc(Cl)cc1Cl)C(=O)NNC(=O)c1cccnc1 (stereo not drawn) do in these assays?
Rin1 Abl inh: 8.9*; CSN inh: 6; Neddyl block: 2; TPT1 inhibitor: 0; HNF4A DNA FP: -1; Rpn11 block: -1; Rin1-Abl confirm: -2; GFP quench: -1

Results for COc1ccccc1OCc1ccc(C(=O)N2CCN(C(=O)c3ccco3)CC2)cc1 ?
Rin1 Abl inh: 10*; CSN inh: 0; Neddyl block: 1; TPT1 inhibitor: 1; HNF4A DNA FP: -10; Rpn11 block: 5; Rin1-Abl confirm: 21*; GFP quench: 0; GFP quench dose: >68

Results for Nc1ccc(C(=O)O)c(O)c1 ?
Rin1 Abl inh: 0; CSN inh: -1; Neddyl block: 9; TPT1 inhibitor: -6; HNF4A DNA FP: 2; Rpn11 block: -1

Results for Cc1ccc(NC(=S)N(CCCN2CCOCC2)Cc2cccnc2)cc1C ?
Rin1 Abl inh: 12*; CSN inh: -3; Neddyl block: -3; TPT1 inhibitor: 0; HNF4A DNA FP: -1; Rpn11 block: -3; Rin1-Abl confirm: -2; GFP quench: -1

Results for Cc1nn(C(C)C(=O)N2CCCC2)c(=O)c2nn(-c3ccccc3)c(C)c12 (stereo not drawn) ?
Rin1 Abl inh: -2; CSN inh: 5; Neddyl block: 16; TPT1 inhibitor: 0; HNF4A DNA FP: 4; Rpn11 block: -4

How did COc1ccc(NC(=O)C2CCCN(c3ncnc4onc(-c5ccc(F)cc5)c34)C2)cc1 (stereo not drawn) do in these assays?
Rin1 Abl inh: 9.2*; CSN inh: -3; Neddyl block: 13; TPT1 inhibitor: 2; HNF4A DNA FP: -3; Rpn11 block: 0; Rin1-Abl confirm: -2; GFP quench: 0

How did CCc1ccccc1NC(=S)N(CCN(C)C)Cc1cccs1 do in these assays?
Rin1 Abl inh: 1; CSN inh: -7; Neddyl block: -1; TPT1 inhibitor: 2; HNF4A DNA FP: 3; Rpn11 block: 4

Results for C[C@@H]1O[C@@H](O[C@H]2[C@H](O)[C@@H](O)[C@H](Oc3c(-c4ccc(O)c(O)c4)oc4cc(O)cc(O)c4c3=O)O[C@@H]2CO)[C@H](O)[C@H](O)[C@H]1O ?
Rin1 Abl inh: 11*; CSN inh: 3; Neddyl block: -22; HNF4A DNA FP: 0; Rpn11 block: 1; Rin1-Abl confirm: 11*; GFP quench: 3

How did CN(C)CCCNC(=O)c1ccc(-c2cc(O)c3ncccc3c2)cc1 do in these assays?
Rin1 Abl inh: 25*; CSN inh: -1; Neddyl block: -13; HNF4A DNA FP: 2; Rpn11 block: -18; Rin1-Abl confirm: 31*; GFP quench: 19*

How did CCOc1ccc(CCNC(=O)CN2C(=O)c3cccnc3Oc3ccc(C)cc32)cc1OCC do in these assays?
Rin1 Abl inh: 36*; CSN inh: -8; Neddyl block: 0; TPT1 inhibitor: 0; HNF4A DNA FP: 2; Rpn11 block: 6; Rin1-Abl confirm: 41*; GFP quench: 0; GFP quench dose: >67

Results for CCOC(=O)[C@]12CCC=C1N(Cc1cccc3ccccc13)C(=O)[C@H](CC(=O)N1CCOCC1)C2 ?
CSN inh: -4; Neddyl block: -1; HNF4A DNA FP: 0

What do the screens show for `CCN(C(=O)CN1C(=O)COc2ccc(S(=O)(=O)N3CCOCC3)cc21)c1ccc(OC)cc1`?
Rin1 Abl inh: 8.2*; CSN inh: 2; Neddyl block: 4; TPT1 inhibitor: 3; HNF4A DNA FP: 1; Rpn11 block: -16; Rin1-Abl confirm: 11*; GFP quench: 0

Results for Cc1cccc(OCCn2c(=O)oc3ccc(C)cc32)c1 ?
Rin1 Abl inh: 5.8*; CSN inh: -9; Neddyl block: -3; TPT1 inhibitor: -1; HNF4A DNA FP: 4; Rpn11 block: -3; Rin1-Abl confirm: -1; GFP quench: 1

Results for Oc1ccc(/C=N/N(c2ccccc2)c2ccccc2)c(O)c1O ?
Rin1 Abl inh: 10*; CSN inh: 7; Neddyl block: 5; TPT1 inhibitor: 7; HNF4A DNA FP: -1; Rpn11 block: 10; Rin1-Abl confirm: 6; GFP quench: 4

How did COc1ccc(C(CNC(=O)COc2cc(C)ccc2Cl)N2CCCCC2)cc1 (stereo not drawn) do in these assays?
Rin1 Abl inh: 14*; CSN inh: -3; Neddyl block: 7; TPT1 inhibitor: 0; HNF4A DNA FP: 0; Rpn11 block: 2; Rin1-Abl confirm: -1; GFP quench: -4

What do the screens show for `CSCCC(NC(=O)c1ccccc1)C(=O)N1CC=C(c2ccccc2)CC1` (stereo not drawn)?
Rin1 Abl inh: 0; CSN inh: 1; Neddyl block: 6; TPT1 inhibitor: -2; HNF4A DNA FP: -1; Rpn11 block: 5

Results for COc1ccc(N=Cc2c(O)[nH]c3ccccc23)cc1 ?
Rin1 Abl inh: -2; CSN inh: 0; Neddyl block: 15; TPT1 inhibitor: 2; HNF4A DNA FP: 0; Rpn11 block: 2

What do the screens show for `O=C(NCc1ccco1)c1cccc(-c2cncc3nccn23)c1`?
Rin1 Abl inh: 1; CSN inh: 5; HNF4A DNA FP: 1; Rpn11 block: -4

What do the screens show for `O=C(O)C(Cc1ccccc1)N1C(=O)/C(=C/c2cccs2)SC1=S` (stereo not drawn)?
Rin1 Abl inh: 1; CSN inh: 7; Neddyl block: -14; HNF4A DNA FP: -2; Rpn11 block: 2

How did CN(Cc1ccc(F)cc1)C(=O)c1ccc(NS(=O)(=O)c2ccccc2)cc1 do in these assays?
Rin1 Abl inh: 9.5*; CSN inh: -7; Neddyl block: 2; TPT1 inhibitor: 0; HNF4A DNA FP: 1; Rpn11 block: 0; Rin1-Abl confirm: 1; GFP quench: 0
